Data as given in ChEMBL document CHEMBL3102726, “Synthesis of tricyclic fused coumarin sulfonates and their inhibitory effects on LPS-induced nitric oxide and PGE2 productions in RAW 264.7 macrophages” (Bioorg Med Chem Lett, 2014).
Active and inactive are the calls of the source. No cut-off for these calls is given here.

Tests used:
[1] = system: RAW264.7; test: Antiinflammatory activity against mouse RAW264.7 cells assessed as inhibition of LPS-induced PGE2 production at 5 uM administered 1 hr prior to LPS-challenge measured after 24 hrs by EIA; assay type: functional
Summary of the method: (§1)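 Single-concentration PGE₂ assay in LPS-stimulated RAW 264.7 cells: test compounds at 5 µM, reference NS398 at 3 µM. PGE₂ in culture media was quantified by EIA. Values are means ± SD of three independent experiments.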

[2] = system: RAW264.7; test: Antiinflammatory activity against mouse RAW264.7 cells assessed as inhibition of LPS-induced NO production at 5 uM after 24 hrs by Griess assay; assay type: functional
Summary of the method: (§2)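 Single-concentration NO assay: test compounds at 5 µM, reference L-NIL at 20 µM, in LPS-stimulated RAW 264.7 cells. Nitrite in the medium was measured by Griess reaction (A540). Values are means ± SD of three independent experiments.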

[3] = system: RAW264.7; test: Cytotoxicity against mouse RAW264.7 cells after 24 hrs by MTT assay; assay type: cell-based; conditions: RAW264.7, 24 h
Summary of the method: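 Cells were seeded at 10⁵/well and exposed to various concentrations of compound for 24 h. Viability was read by colorimetric MTT assay.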

[4] = system: RAW264.7; test: Antiinflammatory activity against mouse RAW264.7 cells assessed as inhibition of LPS-induced PGE2 production administered 1 hr prior to LPS-challenge measured after 24 hrs by EIA; assay type: functional, cell-based
Summary of the method: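 Cells were pretreated for 1 h with compound at 0.1, 1, 10, 100 or 1000 nM, then given LPS (10 ng/mL) for 24 h. PGE₂ in culture media was quantified by EIA kit. Values are means ± SD of three independent experiments; ANOVA with Dunnett's post hoc test.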

[5] = system: RAW264.7; test: Antiinflammatory activity against mouse RAW264.7 cells assessed as inhibition of LPS-induced NO production after 24 hrs by Griess assay; assay type: functional, cell-based; conditions: RAW264.7, 24 h
Summary of the method: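 Cells were plated at 4 × 10⁵/well in DMEM with 10% FBS at 37 °C, 5% CO₂. They were incubated 24 h with LPS (1 µg/mL) plus compound at 1.60–100 µM. Medium was mixed 1:1 with Griess reagent (sulfanilamide/naphthylethylenediamine in phosphoric acid) for 10 min at room temperature, then A540 was read against fresh medium blanks.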

[6] = system: RAW264.7; test: Antiinflammatory activity against mouse RAW264.7 cells assessed as inhibition of LPS-induced iNOS protein expression administered 1 hr prior to LPS-challenge measured after 24 hrs by SDS-PAGE analysis; assay type: functional, cell-based
Summary of the method: (§3)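 RAW 264.7 macrophages were pretreated for 1 h with or without 0.01, 0.1, 0.5, 1, 5 or 10 µM compound, then stimulated with LPS (10 ng/mL) for 24 h. Cell lysates were run on SDS–PAGE and transferred to PVDF. Blots were probed with iNOS and COX-2 antibodies, with β-actin as internal control.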

[7] = system: RAW264.7; test: Antiinflammatory activity against mouse RAW264.7 cells assessed as inhibition of LPS-induced COX2 protein expression administered 1 hr prior to LPS-challenge measured after 24 hrs by SDS-PAGE analysis; assay type: functional, cell-based; summary of the method: as §3
[8] = target: T1, Prostaglandin G/H synthase 2 (Homo sapiens) (UniProt P35354); test: Inhibition of LPS-induced recombinant COX2 (unknown origin) activity expressed in mouse RAW264.7 cells at 0.1 to 5 uM after 10 mins; assay type: cell-based
T1 sequence (whole entry): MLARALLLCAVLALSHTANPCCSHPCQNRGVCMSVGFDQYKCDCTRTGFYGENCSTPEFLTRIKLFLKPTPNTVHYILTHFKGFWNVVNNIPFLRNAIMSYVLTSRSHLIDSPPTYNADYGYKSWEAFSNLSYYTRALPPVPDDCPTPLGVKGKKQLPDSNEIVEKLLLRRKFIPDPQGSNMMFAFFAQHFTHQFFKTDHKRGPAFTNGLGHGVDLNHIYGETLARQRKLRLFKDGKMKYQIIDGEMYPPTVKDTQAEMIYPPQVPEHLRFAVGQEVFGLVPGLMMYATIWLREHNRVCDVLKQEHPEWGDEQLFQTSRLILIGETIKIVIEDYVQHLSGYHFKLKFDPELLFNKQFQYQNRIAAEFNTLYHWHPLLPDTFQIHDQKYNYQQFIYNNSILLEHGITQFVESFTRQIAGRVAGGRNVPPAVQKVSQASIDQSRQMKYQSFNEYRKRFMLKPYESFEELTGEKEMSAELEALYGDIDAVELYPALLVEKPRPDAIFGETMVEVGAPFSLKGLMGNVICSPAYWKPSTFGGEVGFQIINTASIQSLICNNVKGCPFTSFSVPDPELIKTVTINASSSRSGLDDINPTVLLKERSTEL

[9] = system: RAW264.7; test: Ratio of L-NIL IC50 to compound IC50 for mouse RAW264.7 cells; assay type: functional
[10] = target: T2, Nitric oxide synthase, inducible (Mus musculus) (UniProt P29477); test: Inhibition of LPS-induced iNOS activity in mouse RAW264.7 cells at 1 to 10 uM after 12 hrs
T2 sequence (whole entry): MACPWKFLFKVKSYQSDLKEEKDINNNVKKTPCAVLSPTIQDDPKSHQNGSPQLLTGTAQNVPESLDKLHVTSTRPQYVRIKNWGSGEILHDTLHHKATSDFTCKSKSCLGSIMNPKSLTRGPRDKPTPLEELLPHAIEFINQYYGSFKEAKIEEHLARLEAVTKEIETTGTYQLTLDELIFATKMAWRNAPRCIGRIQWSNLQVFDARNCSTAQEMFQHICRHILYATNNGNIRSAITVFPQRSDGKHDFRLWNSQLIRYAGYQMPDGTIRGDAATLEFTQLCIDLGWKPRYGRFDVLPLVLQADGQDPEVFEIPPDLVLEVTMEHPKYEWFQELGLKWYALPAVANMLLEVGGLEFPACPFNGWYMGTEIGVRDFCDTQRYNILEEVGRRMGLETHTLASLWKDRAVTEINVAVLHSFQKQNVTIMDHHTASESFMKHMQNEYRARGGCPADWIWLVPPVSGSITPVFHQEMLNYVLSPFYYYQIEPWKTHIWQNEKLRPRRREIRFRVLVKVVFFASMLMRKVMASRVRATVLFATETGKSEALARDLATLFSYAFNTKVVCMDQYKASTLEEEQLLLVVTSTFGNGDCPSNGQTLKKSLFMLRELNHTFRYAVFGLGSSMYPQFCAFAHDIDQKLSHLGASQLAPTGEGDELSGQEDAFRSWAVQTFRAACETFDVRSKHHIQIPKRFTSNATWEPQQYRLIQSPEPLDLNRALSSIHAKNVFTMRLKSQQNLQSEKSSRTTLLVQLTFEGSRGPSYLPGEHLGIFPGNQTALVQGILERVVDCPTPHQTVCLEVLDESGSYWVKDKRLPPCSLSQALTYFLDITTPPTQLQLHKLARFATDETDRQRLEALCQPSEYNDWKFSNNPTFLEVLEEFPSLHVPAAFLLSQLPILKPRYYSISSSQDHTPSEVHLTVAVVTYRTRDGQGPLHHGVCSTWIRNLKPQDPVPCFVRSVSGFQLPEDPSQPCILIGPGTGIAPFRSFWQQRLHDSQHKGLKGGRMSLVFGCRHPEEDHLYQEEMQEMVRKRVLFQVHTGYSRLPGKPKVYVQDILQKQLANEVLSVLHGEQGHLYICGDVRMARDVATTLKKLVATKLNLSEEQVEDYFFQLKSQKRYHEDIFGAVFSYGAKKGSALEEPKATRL

[11] = system: RAW264.7; test: Antiinflammatory activity against mouse RAW264.7 cells assessed as inhibition of LPS-induced NO production administered 1 hr prior to LPS-challenge measured after 24 hrs by Griess assay; assay type: functional, cell-based
Summary of the method: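 RAW 264.7 cells were grown in DMEM with 10% FBS, penicillin and streptomycin at 37 °C under 5% CO2, then plated at 4 × 10^5 cells/well. Culture medium was mixed 1:1 with Griess reagent (equal volumes of 1% sulfanilamide in 5% phosphoric acid and 0.1% naphthylethylenediamine·HCl) for 10 min at room temperature, and nitrite was read at 540 nm against fresh-medium blanks.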

[12] = system: RAW264.7; test: Ratio of NS398 IC50 to compound IC50 for mouse RAW264.7 cells; assay type: functional
[13] = system: RAW264.7; test: Antiinflammatory activity against mouse RAW264.7 cells assessed as inhibition of LPS-induced PGE2 production at 3 uM administered 1 hr prior to LPS-challenge measured after 24 hrs by EIA; assay type: functional, cell-based; summary of the method: as §1
[14] = system: RAW264.7; test: Antiinflammatory activity against mouse RAW264.7 cells assessed as inhibition of LPS-induced NO production at 20 uM after 24 hrs by Griess assay; assay type: functional; conditions: RAW264.7, 24 h; summary of the method: as §2

| SMILES | inhibition [1] | inhibition [2] | IC50 [3] [µM] | IC50 [4] [µM] | other results |
| --- | --- | --- | --- | --- | --- |
| CCCS(=O)(=O)Oc1ccc2c3c(c(=O)oc2c1)CCCCC3 | Active | Active | 23.9 | – | – |
| CS(=O)(=O)Oc1ccc2c3c(c(=O)oc2c1)CCCCC3 | Active | Active | 90.8 | – | – |
| O=c1oc2cc(OS(=O)(=O)c3ccc(C(F)(F)F)cc3)ccc2c2c1CCCCCC2 | – | Active | > 100 | 0.00604 | IC50 [5]: 75.3 µM |
| CS(=O)(=O)Oc1ccc2c3c(c(=O)oc2c1)CCCCCC3 | Active | Active | 24.5 | – | – |
| Cc1ccc(S(=O)(=O)Oc2ccc3c4c(c(=O)oc3c2)CCCCC4)cc1 | Active | Active | > 100 | – | – |
| O=c1oc2cc(OS(=O)(=O)c3ccc(C(F)(F)F)cc3)ccc2c2c1CCCCC2 | – | – | > 100 | 0.00645 | inhibition [6]: Active; inhibition [7]: Dose-dependent effect; inhibition [8]: Active; Ratio IC50 [9]: 5.24; inhibition (INH) [1]: 91.48%; inhibition at 5 µM ([2]; RAW264.7, 24 h): 65.8%; IC50 [5]: 3.84 µM; inhibition [10]: inactive |
| NS(=O)(=O)Oc1ccc2c3c(c(=O)oc2c1)CCCCC3 [IROSUSTAT] | – | – | – | 0.081 | IC50 [11]: 85.8 µM; inhibition [11]: Dose-dependent effect; inhibition [4]: Dose-dependent effect |
| Cc1ccc(S(=O)(=O)Oc2ccc3c4c(c(=O)oc3c2)CCCCCC4)cc1 | Active | Active | > 100 | 0.00675 | IC50 [5]: 40.7 µM |
| CCCS(=O)(=O)Oc1ccc2c3c(c(=O)oc2c1)CCCCCC3 | Active | Active | 9.2 | 0.00402 | Ratio IC50 [12]: 1.74; IC50 [5]: 10 µM |
| O=c1oc2cc(OS(=O)(=O)c3ccccc3)ccc2c2c1CCCCCC2 | – | Active | > 100 | – | – |
| CS(=O)(=O)Nc1ccc([N+](=O)[O-])cc1OC1CCCCC1 [NS-398] | – | – | – | 0.00701 | inhibition [13]: Active |
| O=c1oc2cc(OS(=O)(=O)c3ccccc3)ccc2c2c1CCCCC2 | Active | Active | > 100 | – | – |
| O=c1oc2cc(OS(=O)(=O)C3CC3)ccc2c2c1CCCCC2 | Active | Active | 20.3 | – | – |
| CCS(=O)(=O)Oc1ccc2c3c(c(=O)oc2c1)CCCCC3 | Active | Active | 23.4 | – | – |
| O=c1oc2cc(OS(=O)(=O)C3CC3)ccc2c2c1CCCCCC2 | Active | Active | 10.5 | – | – |
| CCS(=O)(=O)Oc1ccc2c3c(c(=O)oc2c1)CCCCCC3 | Active | Active | 21.5 | – | – |
| CC(=N)NCCCC[C@H](N)C(=O)O [L-NIL] | – | – | – | – | inhibition at 20 µM [14]: 50%; IC50 [5]: 20.1 µM |
